Measured values as given in ChEMBL document CHEMBL3352028, “SAR studies on tetrahydroisoquinoline derivatives: the role of flexibility and bioisosterism to raise potency and selectivity toward P-glycoprotein” (J Med Chem, 2014).

What was measured:
[1] = molecular target: Multidrug resistance-associated protein 1 (Homo sapiens, UniProt P33527); test: Inhibition of MRP1 (unknown origin) over-expressed in MDCK cells assessed as calcein accumulation incubated for 30 mins prior to Calcein-AM addition measured after 30 mins by fluorescence assay; type: cell-based
Summary of the method: (§1)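 MDCK-MDR1 or MDCK-MRP1 cells at 50 000 cells/well, confluent overnight. Compounds in culture medium for 30 min at 37 °C, then Calcein-AM added (2.5 μM final) for a further 30 min. Washed three times with ice-cold PBS, fluorescence read at ex 485, em 535 nm. Percent increase over untreated basal level fitted against log dose to give EC50.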

[2] = Efflux ratio of apparent permeability from basolateral to apical side over apical to basolateral side in human Caco2 cells at 100 uM after 120 mins by UV-Vis spectrophotometry; type: ADME, cell-based; conditions: Caco-2
Summary of the method: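 Caco-2 cells seeded at 10 000 cells/well and grown 21 days, medium changed every 48 h for 6 days then daily; TEER checked before and after, generally >1000 Ω. Monolayers preincubated twice in HBSS (pH 7.4) 30 min at 37 °C. Drug at 100 μM in HBSS on apical or basolateral side, 120 min at 37 °C. Both sides sampled, drug quantified by UV-vis against a calibration curve. Papp computed from acceptor concentration, volume, membrane area (0.11 cm2) and time (7200 s). Ratio taken as B→A over A→B.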

[3] = molecular target: ATP-dependent translocase ABCB1 (Homo sapiens, UniProt P08183); test: Inhibition of MDR1 (unknown origin) over-expressed in MDCK cells assessed as calcein accumulation incubated for 30 mins prior to Calcein-AM addition measured after 30 mins by fluorescence assay; type: cell-based; summary of the method: as §1
[4] = molecular target: T1, Broad substrate specificity ATP-binding cassette transporter ABCG2 (Homo sapiens, UniProt Q9UNQ0); test: Inhibition of BCRP (unknown origin) over-expressed in MDCK cells assessed as Hoechst 33342 accumulation incubated for 30 mins prior to Hoechst 33342 addition measured after 30 mins by fluorescence assay; type: cell-based; conditions: 0.5 h
T1 sequence (Q9UNQ0 whole entry): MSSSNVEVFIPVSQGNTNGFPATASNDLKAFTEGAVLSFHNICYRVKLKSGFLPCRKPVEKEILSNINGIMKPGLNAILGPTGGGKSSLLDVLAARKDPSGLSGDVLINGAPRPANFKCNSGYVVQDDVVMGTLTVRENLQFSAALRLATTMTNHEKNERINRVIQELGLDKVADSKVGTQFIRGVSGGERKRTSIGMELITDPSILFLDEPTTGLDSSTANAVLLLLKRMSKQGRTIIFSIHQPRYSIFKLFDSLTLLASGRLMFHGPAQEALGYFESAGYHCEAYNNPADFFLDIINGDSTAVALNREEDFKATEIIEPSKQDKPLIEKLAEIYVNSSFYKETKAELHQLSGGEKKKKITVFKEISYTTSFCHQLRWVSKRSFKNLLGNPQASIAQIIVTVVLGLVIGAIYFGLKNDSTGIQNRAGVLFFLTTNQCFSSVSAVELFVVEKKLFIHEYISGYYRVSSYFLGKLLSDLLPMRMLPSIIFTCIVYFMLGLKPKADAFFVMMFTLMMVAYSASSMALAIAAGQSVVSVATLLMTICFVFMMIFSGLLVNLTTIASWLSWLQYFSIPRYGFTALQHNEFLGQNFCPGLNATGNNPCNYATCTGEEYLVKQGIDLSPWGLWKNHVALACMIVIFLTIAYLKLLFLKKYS
Summary of the method: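 MDCK-BCRP cells at 30 000 cells/well, confluent overnight. Compounds in culture medium for 30 min at 37 °C, then Hoechst 33342 added (8 μM final) for 30 min. Cells fixed 20 min in 4% PFA protected from light, washed three times with ice-cold PBS, fluorescence read at ex 340/35, em 485/20 nm. Increase over untreated basal level fitted against log dose to give EC50.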

Chain of ATP-dependent translocase ABCB1 (P08183 whole entry): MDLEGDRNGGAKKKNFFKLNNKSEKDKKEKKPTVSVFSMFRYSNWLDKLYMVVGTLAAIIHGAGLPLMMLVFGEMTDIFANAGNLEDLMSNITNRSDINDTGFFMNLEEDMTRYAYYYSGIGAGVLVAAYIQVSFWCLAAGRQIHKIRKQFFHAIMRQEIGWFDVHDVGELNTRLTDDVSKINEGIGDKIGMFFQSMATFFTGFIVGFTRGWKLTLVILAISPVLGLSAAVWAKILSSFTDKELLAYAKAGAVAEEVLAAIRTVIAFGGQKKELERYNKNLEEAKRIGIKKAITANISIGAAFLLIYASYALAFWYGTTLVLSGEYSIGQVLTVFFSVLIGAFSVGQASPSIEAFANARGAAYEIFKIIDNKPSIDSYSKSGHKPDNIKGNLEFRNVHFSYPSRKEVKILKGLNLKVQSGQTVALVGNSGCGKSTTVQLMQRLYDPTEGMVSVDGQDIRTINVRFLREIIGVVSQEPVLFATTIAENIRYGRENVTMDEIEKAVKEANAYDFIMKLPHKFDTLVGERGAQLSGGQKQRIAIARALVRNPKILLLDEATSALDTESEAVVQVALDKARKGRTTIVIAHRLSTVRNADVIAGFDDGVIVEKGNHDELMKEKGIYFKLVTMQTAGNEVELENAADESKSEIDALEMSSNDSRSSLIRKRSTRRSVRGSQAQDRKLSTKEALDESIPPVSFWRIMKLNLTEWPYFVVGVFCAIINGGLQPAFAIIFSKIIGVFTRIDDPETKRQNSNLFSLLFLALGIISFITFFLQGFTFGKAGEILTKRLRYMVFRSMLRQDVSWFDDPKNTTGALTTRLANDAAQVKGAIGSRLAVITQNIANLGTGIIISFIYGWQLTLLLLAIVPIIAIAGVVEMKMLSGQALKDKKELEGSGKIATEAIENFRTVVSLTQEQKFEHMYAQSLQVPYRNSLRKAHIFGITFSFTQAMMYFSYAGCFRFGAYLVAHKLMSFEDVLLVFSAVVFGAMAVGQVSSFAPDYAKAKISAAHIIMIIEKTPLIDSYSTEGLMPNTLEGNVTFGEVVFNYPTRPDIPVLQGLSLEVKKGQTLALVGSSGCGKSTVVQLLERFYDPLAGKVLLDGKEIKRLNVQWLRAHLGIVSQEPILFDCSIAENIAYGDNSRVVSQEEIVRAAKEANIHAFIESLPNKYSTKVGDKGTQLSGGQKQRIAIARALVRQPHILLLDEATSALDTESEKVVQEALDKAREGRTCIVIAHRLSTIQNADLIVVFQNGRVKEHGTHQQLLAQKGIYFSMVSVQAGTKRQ
Chain of Multidrug resistance-associated protein 1 (P33527 whole entry): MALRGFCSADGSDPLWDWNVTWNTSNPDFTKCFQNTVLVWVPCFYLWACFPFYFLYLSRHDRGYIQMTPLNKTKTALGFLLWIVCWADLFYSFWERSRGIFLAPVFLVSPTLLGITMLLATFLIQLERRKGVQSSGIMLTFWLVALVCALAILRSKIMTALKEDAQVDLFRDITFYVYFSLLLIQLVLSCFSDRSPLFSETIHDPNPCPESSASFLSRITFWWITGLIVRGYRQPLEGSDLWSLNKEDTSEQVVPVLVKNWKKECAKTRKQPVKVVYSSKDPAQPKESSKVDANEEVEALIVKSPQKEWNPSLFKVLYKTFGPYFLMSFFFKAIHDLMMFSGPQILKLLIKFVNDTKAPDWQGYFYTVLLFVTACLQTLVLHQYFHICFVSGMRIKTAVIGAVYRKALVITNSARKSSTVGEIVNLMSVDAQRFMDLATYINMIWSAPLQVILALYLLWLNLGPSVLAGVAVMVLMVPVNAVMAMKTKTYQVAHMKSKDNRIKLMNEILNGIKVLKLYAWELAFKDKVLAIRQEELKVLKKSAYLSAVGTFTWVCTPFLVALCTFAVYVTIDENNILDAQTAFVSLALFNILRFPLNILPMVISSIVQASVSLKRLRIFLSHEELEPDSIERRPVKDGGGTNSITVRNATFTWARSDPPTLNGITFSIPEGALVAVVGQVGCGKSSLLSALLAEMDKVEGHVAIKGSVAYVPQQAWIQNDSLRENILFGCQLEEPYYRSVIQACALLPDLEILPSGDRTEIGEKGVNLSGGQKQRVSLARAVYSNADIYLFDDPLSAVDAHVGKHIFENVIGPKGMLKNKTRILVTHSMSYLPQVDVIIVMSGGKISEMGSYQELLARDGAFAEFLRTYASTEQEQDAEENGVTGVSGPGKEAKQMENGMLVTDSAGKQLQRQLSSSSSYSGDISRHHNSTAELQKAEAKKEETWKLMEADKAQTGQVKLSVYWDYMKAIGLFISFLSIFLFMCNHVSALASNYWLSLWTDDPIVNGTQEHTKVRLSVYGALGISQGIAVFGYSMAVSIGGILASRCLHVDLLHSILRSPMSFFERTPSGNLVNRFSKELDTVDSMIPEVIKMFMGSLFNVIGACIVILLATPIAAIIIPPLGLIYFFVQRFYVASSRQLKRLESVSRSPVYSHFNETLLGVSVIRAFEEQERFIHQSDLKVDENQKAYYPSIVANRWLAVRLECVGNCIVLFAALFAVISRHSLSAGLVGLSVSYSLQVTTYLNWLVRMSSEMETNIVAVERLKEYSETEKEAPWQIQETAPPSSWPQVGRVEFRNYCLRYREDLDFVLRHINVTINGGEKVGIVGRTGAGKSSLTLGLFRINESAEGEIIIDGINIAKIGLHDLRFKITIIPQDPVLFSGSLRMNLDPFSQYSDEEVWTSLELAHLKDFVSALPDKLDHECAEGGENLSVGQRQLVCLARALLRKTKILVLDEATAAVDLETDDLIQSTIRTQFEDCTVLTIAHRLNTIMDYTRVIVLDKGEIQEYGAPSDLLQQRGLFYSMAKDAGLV

Row | SMILES | EC50 ([1]; mdck) | efflux ratio at 2 h, 100 µM [2] | EC50 ([3]; read-out: EC50) | inhibition (INH) [4] | EC50 ([1]; read-out: EC50) | EC50 ([3]; mdck)
1 | COc1cc2c(cc1OC)CN(CCCC1CCCc3c(OC)cccc31)CC2 (stereo not drawn) | Not Active | 4.4 |  |  |  | 
2 | COc1cc2c(cc1OC)CN(Cc1ccc(-c3ccc(O)cc3)cc1)CC2 |  |  | 9300 nM |  |  | 
3 | COc1ccc(-c2ccc(CN3CCc4cc(OC)c(OC)cc4C3)cc2)cc1 | Not Active | 4.4 |  |  |  | 
4 | COc1ccc(-c2ccc3c(c2)C=C(CC(=O)N2CCc4cc(OC)c(OC)cc4C2)CO3)cc1 | Not Active | 3.2 | 5800 nM | Not Active |  | 
5 | COc1ccc(-c2ccc(C(=O)N3CCc4cc(OC)c(OC)cc4C3)o2)cc1 | Not Active | 5.2 | 910 nM | Not Active |  | 
6 | COc1cc2c(cc1OC)CN(C(=O)c1ccc(-c3ccc(O)cc3)o1)CC2 | Not Active | 4.5 | 6400 nM | Not Active |  | 
7 | COc1ccc(-c2ccc(CN3CCc4cc(OC)c(OC)cc4C3)o2)cc1 | Not Active | 3.7 | 4300 nM | Not Active |  | 
8 | COc1cc2c(cc1OC)CN(Cc1ccc(-c3ccc(O)cc3)o1)CC2 | Not Active | 5.7 | 8100 nM | Not Active |  | 
9 | COc1ccc(-c2ccc(CC(=O)N3CCc4cc(OC)c(OC)cc4C3)cc2)cc1 |  | 3.9 | 800 nM | Not Active | 10000 nM | 
10 | COc1ccc(-c2ccc(CCN3CCc4cc(OC)c(OC)cc4C3)cc2)cc1 | Not Active | 38 | 570 nM | Not Active |  | 
11 | COc1cc2c(cc1OC)CN(CCc1ccc(-c3ccc(F)cc3)cc1)CC2 | Not Active | 3.8 | 2000 nM | Not Active |  | 
12 | COc1cc2c(cc1OC)CN(Cc1ccc(-c3ccc(F)cc3)cc1)CC2 | Not Active | 3.8 | 4900 nM | Not Active |  | 
13 | COc1ccc(-c2ccc(OCCCN3CCc4cc(OC)c(OC)cc4C3)cc2)cc1 | Not Active | 7.9 | 1300 nM | Not Active |  | 
14 | COc1ccc(-c2ccc(OCCN3CCc4cc(OC)c(OC)cc4C3)cc2)cc1 | Not Active | 47 | 930 nM | Not Active |  | 
15 | COc1ccc(-c2ccc(NCCCN3CCc4cc(OC)c(OC)cc4C3)cc2)cc1 | Not Active | 2.2 | 1800 nM | Not Active |  | 
16 | COc1cc2c(cc1OC)CN(CCCCOc1ccc(-c3ccc(O)cc3)cc1)CC2 | Not Active | 1.5 |  | Not Active |  | Not Active
17 | COc1ccc(-c2ccc(OCCCCN3CCc4cc(OC)c(OC)cc4C3)cc2)cc1 | Not Active | 6.6 | 4 nM | Not Active |  | 
18 | COc1ccc(-c2ccc3c(c2)C=C(CCN2CCc4cc(OC)c(OC)cc4C2)CO3)cc1 | Not Active | 4.9 | 1200 nM | Not Active |  | 
19 | COc1cc2c(cc1OC)CN(CCc1ccccc1-c1cccc(O)c1)CC2 | Not Active | 3.2 | 230 nM | Not Active |  | 
20 | COc1cccc(-c2ccccc2CCN2CCc3cc(OC)c(OC)cc3C2)c1 |  | 4.1 | 69 nM | Not Active | 23000 nM | 
